Data published in ChEMBL document CHEMBL4257459, “Synergistic antifungal effect of cyclized chalcone derivatives and fluconazole against Candida albicans” (2017).
In brackets after ≈: the same amount, converted by molar mass.

Assays:
Candida albicans [1] = test: Antifungal activity against fluconazole susceptible Candida albicans 0072gr by CLSI protocol based broth microdilution method; format: functional
Summary of the method: (§1)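 Clinical isolates and control strain subcultured at least twice on TSA, 37 °C, 48 h. MICs by CLSI M27-A3 broth microdilution; compounds dissolved in DMSO to 2000 μg mL–1 stock. Fluconazole positive control, culture, media and DMSO vehicle controls in each run. Duplicate experiments; MIC in μg mL–1.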

Candida albicans [2] = test: Antifungal activity against fluconazole resistant Candida albicans A171 by CLSI protocol based broth microdilution method; format: functional
Summary of the method: (§2)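 Broth microdilution per CLSI M27-A3 against clinical C. albicans isolates. Strains sub-cultured at least twice on Tryptone Soya Agar, 37 °C, 48 h. Compounds dissolved in DMSO at 2000 μg mL–1 stock. Fluconazole positive control, plus culture, media and vehicle controls. Run in duplicate; MIC in μg mL–1.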

Candida albicans [3] = test: Antifungal activity against fluconazole resistant Candida albicans 167-1 by CLSI protocol based broth microdilution method; format: functional; summary of the method: as §2
Candida albicans [4] = test: Down regulation of ERG11 gene expression in fluconazole susceptible Candida albicans ATCC 90028 at MIC after 2 hrs by qRT PCR analysis relative to control; format: functional
Summary of the method: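 Cells exposed to compound at MIC for 2 h; total RNA isolated, cDNA synthesised, ERG11 measured by real-time qPCR with ACT1 as endogenous control. Triplicate independent experiments; mean ± standard deviation.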

Candida albicans [5] = test: Inhibition of ABC efflux pumps in fluconazole resistant Candida albicans A171 assessed as reduction in energy-dependent rhodamine 6G efflux in presence of 0.1 M glucose after 25 mins by fluorescence assay relative to control
Summary of the method: (§3)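 Cells grown in TSB at 37 °C for 8 h, washed, resuspended in glucose-free PBS at 1 × 10^8 cells. De-energized 45 min with 5 mM deoxyglucose plus 5 mM dinitrophenol. […] Washed, sampled 5–25 min, then 0.1 M glucose added. Absorbance 527 nm, R6G from standard curve.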

Candida albicans [6] = test: Down regulation of ERG11 gene expression in fluconazole resistant Candida albicans A171 at MIC after 2 hrs by qRT PCR analysis relative to control; format: functional
Summary of the method: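 Cells exposed 2 h to test agents at MIC. Total RNA isolated, cDNA synthesized, qPCR for ERG11 with ACT1 as endogenous control. Triplicate independent experiments, reported as mean ± standard deviation.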

Candida albicans [7] = test: Antifungal activity against fluconazole susceptible Candida albicans 002B1 in presence of fluconazole by CLSI protocol based broth microdilution method; format: functional
Candida albicans [8] = test: Antifungal activity against fluconazole resistant Candida albicans 167-2 by CLSI protocol based broth microdilution method; format: functional; summary of the method: as §2
Candida albicans [9] = test: Antifungal activity against fluconazole susceptible Candida albicans 004gr in presence of fluconazole by CLSI protocol based broth microdilution method; format: functional
Candida albicans [10] = test: Antifungal activity against fluconazole susceptible Candida albicans 0072gr in presence of fluconazole by CLSI protocol based broth microdilution method; format: functional
Candida albicans [11] = test: Antifungal activity against fluconazole susceptible Candida albicans 003gr by CLSI protocol based broth microdilution method; format: functional; summary of the method: as §1
Candida albicans [12] = test: Inhibition of ABC efflux pumps in fluconazole resistant Candida albicans 167-2 assessed as reduction in energy-dependent rhodamine 6G efflux in presence of 0.1 M glucose after 25 mins […] relative to control
Candida albicans [13] = test: Inhibition of ABC efflux pumps in fluconazole susceptible Candida albicans 004B1 assessed as reduction in energy-dependent rhodamine 6G efflux in presence of 0.1 M glucose after 25 mins by fluorescence assay relative to control; summary of the method: as §3
Candida albicans [14] = test: Inhibition of ABC efflux pumps in fluconazole susceptible Candida albicans 003gr assessed as reduction in energy-dependent rhodamine 6G efflux in presence of 0.1 M glucose after 25 mins […] relative to control
Candida albicans [15] = test: Antifungal activity against Candida albicans ATCC 90028 by CLSI protocol based broth microdilution method; format: functional; summary of the method: as §1
Candida albicans [16] = test: Antifungal activity against fluconazole susceptible Candida albicans 0079gr by CLSI protocol based broth microdilution method; format: functional; summary of the method: as §1
Candida albicans [17] = test: Antifungal activity against fluconazole susceptible Candida albicans 0079gr in presence of fluconazole by CLSI protocol based broth microdilution method; format: functional
Candida albicans [18] = test: Antifungal activity against Candida albicans ATCC 90028 in presence of fluconazole by CLSI protocol based broth microdilution method; format: functional
Candida albicans [19] = test: Inhibition of ABC efflux pumps in fluconazole susceptible Candida albicans 0079gr assessed as reduction in energy-dependent rhodamine 6G efflux in presence of 0.1 M glucose after 25 mins by fluorescence assay relative to control; summary of the method: as §3
Candida albicans [20] = test: Inhibition of ABC efflux pumps in fluconazole susceptible Candida albicans 002B1 assessed as reduction in energy-dependent rhodamine 6G efflux in presence of 0.1 M glucose after 25 mins […] relative to control
Candida albicans [21] = test: Antifungal activity against fluconazole resistant Candida albicans A171 in presence of fluconazole by CLSI protocol based broth microdilution method; format: functional
Summary of the method: (§4)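 Checkerboard-style combination with fluconazole at a 1 : 1 ratio, over concentrations 2–4 fold below each agent's MIC alone, by CLSI broth microdilution. Fractional inhibitory concentration index calculated and interpreted as synergy (<0.5), additive (0.5–1), indifferent or antagonistic.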

Candida albicans [22] = test: Antifungal activity against fluconazole susceptible Candida albicans 002B1 by CLSI protocol based broth microdilution method; format: functional; summary of the method: as §1
Candida albicans [23] = test: Antifungal activity against fluconazole resistant Candida albicans 167-2 in presence of fluconazole by CLSI protocol based broth microdilution method; format: functional; summary of the method: as §4
Candida albicans [24] = test: Antifungal activity against fluconazole resistant Candida albicans 167-1 in presence of fluconazole by CLSI protocol based broth microdilution method; format: functional; summary of the method: as §4
Candida albicans [25] = test: Antifungal activity against fluconazole susceptible Candida albicans 004B1 by CLSI protocol based broth microdilution method; format: functional; summary of the method: as §1
Candida albicans [26] = test: Antifungal activity against fluconazole susceptible Candida albicans 003gr in presence of fluconazole by CLSI protocol based broth microdilution method; format: functional
Candida albicans [27] = test: Inhibition of ergosterol biosynthesis in fluconazole susceptible Candida albicans ATCC 90028 at 0.5 to 1 times MIC relative to control; format: functional
Summary of the method: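 ATCC90028 grown in 50 ml TSB with MIC and ½ MIC of compound; untreated and 8 μg mL–1 fluconazole controls. Sterols extracted by alcoholic KOH method and spectrophotometrically scanned; ergosterol % calculated from A281.5 and A230 (E values 290 and 518) with dilution factor, per pellet weight.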

Candida albicans [28] = test: Inhibition of ABC efflux pumps in fluconazole susceptible Candida albicans 004gr assessed as reduction in energy-dependent rhodamine 6G efflux in presence of 0.1 M glucose after 25 mins by fluorescence assay relative to control; summary of the method: as §3
Candida albicans [29] = test: Inhibition of ABC efflux pumps in fluconazole susceptible Candida albicans 0072gr assessed as reduction in energy-dependent rhodamine 6G efflux in presence of 0.1 M glucose after 25 mins […] relative to control
Candida albicans [30] = test: Inhibition of ergosterol biosynthesis in fluconazole resistant Candida albicans A171 at 0.5 to 1 times MIC relative to control; format: functional
Summary of the method: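 Total sterols quantified by alcoholic KOH extraction in cells grown in 50 ml TSB with compounds at MIC and ½ MIC; untreated and 8 μg mL–1 fluconazole controls. Spectral scan; ergosterol content from A281.5 and A230 absorbances, dilution factor and pellet weight, correcting for 24(28) DHE.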

Candida albicans [31] = test: Inhibition of ABC efflux pumps in fluconazole resistant Candida albicans 167-1 assessed as reduction in energy-dependent rhodamine 6G efflux in presence of 0.1 M glucose after 25 mins […] relative to control
Candida albicans [32] = test: Antifungal activity against fluconazole susceptible Candida albicans 004gr by CLSI protocol based broth microdilution method; format: functional; summary of the method: as §1
Candida albicans [33] = test: Antifungal activity against fluconazole susceptible Candida albicans 004B1 in presence of fluconazole by CLSI protocol based broth microdilution method; format: functional

Compound: c1ccc(-c2cc(-c3ccc(-c4cc(-c5ccccc5)n[nH]4)cc3)[nH]n2)cc1
- MIC (Candida albicans [1]): 2 to 16 µg/mL (≈ 5.52 to 44.1 µM)
- MIC (Candida albicans [2]): 31 to 125 µg/mL (≈ 85.5 to 345 µM)
- MIC (Candida albicans [3]): 31 to 125 µg/mL (≈ 85.5 to 345 µM)
- fold change (FC) (Candida albicans [4]): 1.5 - 13
- inhibition (Candida albicans [5]): < 20%
- fold change (FC) (Candida albicans [6]): 1.25 - 10
- fractional inhibitory concentration index (FICI) (Candida albicans [7]): 0.63 - 1.5
- MIC (Candida albicans [8]): 31 to 125 µg/mL (≈ 85.5 to 345 µM)
- fractional inhibitory concentration index (FICI) (Candida albicans [9]): 0.63 - 1.5
- fractional inhibitory concentration index (FICI) (Candida albicans [10]): 0.63 - 1.5
- MIC (Candida albicans [11]): 2 to 16 µg/mL (≈ 5.52 to 44.1 µM)
- inhibition (Candida albicans [12]): < 20%
- inhibition (Candida albicans [13]): < 20%
- inhibition (Candida albicans [14]): < 20%
- MIC (Candida albicans [15]): 2 to 16 µg/mL (≈ 5.52 to 44.1 µM)
- MIC (Candida albicans [16]): 2 to 16 µg/mL (≈ 5.52 to 44.1 µM)
- fractional inhibitory concentration index (FICI) (Candida albicans [17]): 0.63 - 1.5
- fractional inhibitory concentration index (FICI) (Candida albicans [18]): 0.63 - 1.5
- inhibition (Candida albicans [19]): < 20%
- inhibition (Candida albicans [20]): < 20%
- fractional inhibitory concentration index (FICI) (Candida albicans [21]): 0.531 - 2.27
- MIC (Candida albicans [22]): 2 to 16 µg/mL (≈ 5.52 to 44.1 µM)
- fractional inhibitory concentration index (FICI) (Candida albicans [23]): 0.531 - 2.27
- fractional inhibitory concentration index (FICI) (Candida albicans [24]): 0.531 - 2.27
- MIC (Candida albicans [25]): 2 to 16 µg/mL (≈ 5.52 to 44.1 µM)
- fractional inhibitory concentration index (FICI) (Candida albicans [26]): 0.63 - 1.5
- inhibition (INH) (Candida albicans [27]): 66 - 99%
- inhibition (Candida albicans [28]): < 20%
- inhibition (Candida albicans [29]): < 20%
- inhibition (INH) (Candida albicans [30]): 49 - 94%
- inhibition (Candida albicans [31]): < 20%
- MIC (Candida albicans [32]): 2 to 16 µg/mL (≈ 5.52 to 44.1 µM)
- fractional inhibitory concentration index (FICI) (Candida albicans [33]): 0.63 - 1.5

Compound: S=C1NC(c2ccccc2)=CC(c2ccc(C3C=C(c4ccccc4)NC(=S)N3)cc2)N1 (stereo unspecified)
- MIC (Candida albicans [1]): 0.125 to 1 µg/mL (≈ 0.275 to 2.2 µM)
- MIC (Candida albicans [2]): 2 µg/mL (≈ 4.4 µM)
- MIC (Candida albicans [3]): 2 µg/mL (≈ 4.4 µM)
- fold change (FC) (Candida albicans [4]): 1.5 - 13
- inhibition (Candida albicans [5]): 28%
- fold change (FC) (Candida albicans [6]): 1.25 - 10
- fractional inhibitory concentration index (FICI) (Candida albicans [7]): 0.13 - 0.31
- MIC (Candida albicans [8]): 2 µg/mL (≈ 4.4 µM)
- fractional inhibitory concentration index (FICI) (Candida albicans [9]): 0.13 - 0.31
- fractional inhibitory concentration index (FICI) (Candida albicans [10]): 0.13 - 0.31
- MIC (Candida albicans [11]): 0.125 to 1 µg/mL (≈ 0.275 to 2.2 µM)
- inhibition (Candida albicans [12]): 28%
- inhibition (Candida albicans [13]): 28%
- inhibition (Candida albicans [14]): 28%
- MIC (Candida albicans [15]): 0.125 to 1 µg/mL (≈ 0.275 to 2.2 µM)
- MIC (Candida albicans [16]): 0.125 to 1 µg/mL (≈ 0.275 to 2.2 µM)
- fractional inhibitory concentration index (FICI) (Candida albicans [17]): 0.127
- fractional inhibitory concentration index (FICI) (Candida albicans [18]): 0.13 - 0.31
- inhibition (Candida albicans [19]): 28%
- inhibition (Candida albicans [20]): 28%
- fractional inhibitory concentration index (FICI) (Candida albicans [21]): 0.25 - 0.251
- MIC (Candida albicans [22]): 0.125 to 1 µg/mL (≈ 0.275 to 2.2 µM)
- fractional inhibitory concentration index (FICI) (Candida albicans [23]): 0.25 - 0.251
- fractional inhibitory concentration index (FICI) (Candida albicans [24]): 0.25 - 0.251
- MIC (Candida albicans [25]): 0.125 to 1 µg/mL (≈ 0.275 to 2.2 µM)
- fractional inhibitory concentration index (FICI) (Candida albicans [26]): 0.13 - 0.31
- inhibition (INH) (Candida albicans [27]): 66 - 99%
- inhibition (Candida albicans [28]): 28%
- inhibition (Candida albicans [29]): 28%
- inhibition (INH) (Candida albicans [30]): 49 - 94%
- inhibition (Candida albicans [31]): 28%
- MIC (Candida albicans [32]): 0.125 to 1 µg/mL (≈ 0.275 to 2.2 µM)
- fractional inhibitory concentration index (FICI) (Candida albicans [33]): 0.13 - 0.31
